# Assay results taken from ChEMBL document CHEMBL4270616, “Asymmetrical meta-methoxylated diarylpentanoids: Rational design, synthesis and anti-cancer evaluation in-vitro” (Eur J Med Chem, 2018).
# What was measured:
# [1] = tested on: SW-620; test: Cytotoxicity against human SW620 cells after 72 hrs by MTT assay; format: functional, cell-based; settings: SW-620, 72 h
# In short: (§1)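 Tumour lines kept in DMEM with 10% FBS and 1% penicillin/streptomycin at 37°C, 5% CO2. Seeded at 1500-5000 cells/well by doubling time and size, 24 h, then compound in DMSO-containing medium (final DMSO 0.1%) for 72 h. MTT (5 mg/mL) 4 h at 37°C, DMSO solubilisation, absorbance at 570 nm.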
# [2] = tested on: A549; test: Cytotoxicity against human A549 cells after 72 hrs by MTT assay; format: functional, cell-based; settings: A549, 72 h; in short: as §1
# [3] = Cytotoxicity against human EJ28 cells after 72 hrs by MTT assay; format: functional, cell-based; settings: EJ-28, 72 h; in short: as §1
# [4] = tested on: HT-1080; test: Cytotoxicity against human HT1080 cells after 72 hrs by MTT assay; format: functional, cell-based; settings: HT-1080, 72 h; in short: as §1
# [5] = tested on: MCF7; test: Cytotoxicity against human MCF7 cells after 72 hrs by MTT assay; format: functional, cell-based; settings: MCF7, 72 h; in short: as §1
# [6] = tested on: NHDF; test: Cytotoxicity against NHDF after 72 hrs by MTT assay; format: cell-based; settings: Homo sapiens
# In short: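 NHDF grown in DMEM with 5% FBS at 37°C, 5% CO2. Seeded at 1500-5000 cells/well, 24 h, then compound added in DMSO-containing medium (final DMSO 0.1%) for 72 h. MTT (5 mg/mL in medium) added for 4 h at 37°C, formazan dissolved in DMSO, absorbance read at 570 nm.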
# [7] = tested on: SW-620; test: Cytotoxicity against human SW620 cells assessed as inhibition of cell proliferation at 20 uM after 72 hrs by MTT assay relative to control; format: functional; settings: SW-620, 72 h
# In short: (§2)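 Single-concentration screen at 20 μM with 72 h exposure in DMEM with 10% FBS, final DMSO 0.1%. Read-out was MTT (5 mg/mL, 4 h, 37°C), DMSO solubilisation and absorbance at 570 nm, expressed as percent inhibition. Lines reaching a threshold percentage went on to IC50 determination.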
# [8] = tested on: A549; test: Cytotoxicity against human A549 cells assessed as inhibition of cell proliferation at 20 uM after 72 hrs by MTT assay relative to control; format: functional; settings: A549, 72 h; in short: as §2
# [9] = Cytotoxicity against human EJ28 cells assessed as inhibition of cell proliferation at 20 uM after 72 hrs by MTT assay relative to control; format: functional; settings: EJ-28, 72 h; in short: as §2
# [10] = tested on: HT-1080; test: Cytotoxicity against human HT1080 cells assessed as inhibition of cell proliferation at 20 uM after 72 hrs by MTT assay relative to control; format: functional; settings: HT-1080, 72 h; in short: as §2
# [11] = tested on: MCF7; test: Cytotoxicity against human MCF7 cells assessed as inhibition of cell proliferation at 20 uM after 72 hrs by MTT assay relative to control; format: functional; settings: MCF7, 72 h; in short: as §2
Compound,IC50 [1],IC50 [2],IC50 [3],IC50 [4],IC50 [5],IC50 [6],inhibition at 20 µM [7],inhibition at 20 µM [8],inhibition at 20 µM [9],inhibition at 20 µM [10],inhibition at 20 µM [11]
COc1cccc(/C=C2\CCC/C(=C\c3ccc(OC)c(OC)c3)C2=O)c1,3.7 µM,6.7 µM,4.2 µM,4.6 µM,4.6 µM,11.6 µM,> 50%,> 50%,> 50%,> 50%,> 50%
COc1cc(/C=C2\CCC/C(=C\c3cccc(OC)c3OC)C2=O)ccc1O,8.6 µM,> 20 µM,10.6 µM,5.9 µM,11.6 µM,14.3 µM,> 50%,> 50%,> 50%,> 50%,> 50%
COc1ccc(/C=C2\CCC/C(=C\c3ccc(Cl)c(Cl)c3)C2=O)cc1OC,4 µM,6.9 µM,3.4 µM,3.1 µM,4.4 µM,10.1 µM,> 50%,> 50%,> 50%,> 50%,> 50%
COc1cccc(/C=C2\CCC/C(=C\c3cc(Cl)cc(Cl)c3)C2=O)c1OC,5.5 µM,12.5 µM,7.5 µM,6.1 µM,4.3 µM,21.6 µM,> 50%,> 50%,> 50%,> 50%,> 50%
COc1cc(/C=C2\CCC/C(=C\c3ccc(OC)c(OC)c3)C2=O)ccc1O,4.5 µM,10.3 µM,4.6 µM,4.6 µM,7.9 µM,13.7 µM,> 50%,> 50%,> 50%,> 50%,> 50%
COc1cccc(/C=C2\CCC/C(=C\c3ccc(Cl)cc3Cl)C2=O)c1OC,16.3 µM,> 20 µM,> 20 µM,> 20 µM,> 20 µM,49.2 µM,> 50%,> 50%,> 50%,> 50%,> 50%
COc1ccc(/C=C2\CCC/C(=C\c3ccc(O)cc3)C2=O)cc1OC,7.7 µM,> 20 µM,16.6 µM,16.8 µM,17 µM,26.1 µM,> 50%,> 50%,> 50%,> 50%,> 50%
COc1cccc(/C=C2\CCC/C(=C\c3ccc(Cl)c(Cl)c3)C2=O)c1OC,10 µM,> 20 µM,12.1 µM,10.8 µM,9 µM,25.5 µM,> 50%,> 50%,> 50%,> 50%,> 50%
COc1cccc(/C=C2\CCC/C(=C\c3ccccc3Cl)C2=O)c1OC,10.3 µM,> 20 µM,12 µM,11.7 µM,11.3 µM,44.2 µM,> 50%,> 50%,> 50%,> 50%,> 50%
COc1ccc(/C=C2\CCC/C(=C\c3cccc(OC)c3OC)C2=O)c(OC)c1,> 20 µM,> 20 µM,> 20 µM,> 20 µM,> 20 µM,> 50 µM,> 50%,> 50%,> 50%,> 50%,> 50%
COc1ccc(/C=C2\CCC/C(=C\c3ccccc3Br)C2=O)cc1OC,5.3 µM,> 20 µM,7.4 µM,8.4 µM,9.5 µM,21.8 µM,> 50%,> 50%,> 50%,> 50%,> 50%
COc1ccc(/C=C2\CCC/C(=C\c3cccc(OC)c3OC)C2=O)cc1,13.6 µM,> 20 µM,16.8 µM,16.3 µM,18.6 µM,43.5 µM,> 50%,> 50%,> 50%,> 50%,> 50%
COc1ccc(/C=C2\CCC/C(=C\c3ccc(OC)c(OC)c3)C2=O)cc1,6.6 µM,> 20 µM,8.4 µM,7.2 µM,7.8 µM,30.9 µM,> 50%,> 50%,> 50%,> 50%,> 50%
COc1cccc(/C=C2\CCC/C(=C\c3ccccc3Br)C2=O)c1OC,12.1 µM,> 20 µM,10.8 µM,10.8 µM,9.7 µM,> 50 µM,> 50%,> 50%,> 50%,> 50%,> 50%
COc1ccc(/C=C2\CCC/C(=C\c3ccc(Cl)cc3Cl)C2=O)cc1OC,10.3 µM,> 20 µM,12.4 µM,10.5 µM,16.2 µM,> 50 µM,> 50%,> 50%,> 50%,> 50%,> 50%
COc1ccccc1/C=C1\CCC/C(=C\c2ccc(OC)c(OC)c2)C1=O,7.8 µM,> 20 µM,8.1 µM,8.1 µM,8 µM,18.1 µM,> 50%,> 50%,> 50%,> 50%,> 50%
COc1ccc(/C=C2\CCC/C(=C\c3cccc(Cl)c3)C2=O)cc1OC,5.1 µM,11 µM,5.4 µM,4.9 µM,6 µM,11.9 µM,> 50%,> 50%,> 50%,> 50%,> 50%
COc1ccc(/C=C2\CCC/C(=C\c3ccc(OC)c(OC)c3)C2=O)c(OC)c1,> 20 µM,> 20 µM,> 20 µM,17.1 µM,15.6 µM,> 50 µM,> 50%,> 50%,> 50%,> 50%,> 50%
COc1ccc(/C=C2\CCC/C(=C\c3cccc(OC)c3OC)C2=O)cc1OC,6.4 µM,14.4 µM,6.6 µM,6.4 µM,6.5 µM,14.9 µM,> 50%,> 50%,> 50%,> 50%,> 50%
COc1cccc(/C=C2\CCC/C(=C\c3ccc(Br)cc3)C2=O)c1OC,11.1 µM,> 20 µM,15.2 µM,13.7 µM,13.8 µM,21.4 µM,> 50%,> 50%,> 50%,> 50%,> 50%
COc1cccc(/C=C2\CCC/C(=C\c3cccc(Cl)c3)C2=O)c1OC,9.1 µM,> 20 µM,11.3 µM,10.3 µM,12 µM,21.4 µM,> 50%,> 50%,> 50%,> 50%,> 50%
COc1cccc(/C=C2\CCC/C(=C\c3ccc(O)cc3)C2=O)c1OC,> 20 µM,> 20 µM,> 20 µM,> 20 µM,> 20 µM,> 50 µM,> 50%,> 50%,> 50%,> 50%,> 50%
COc1ccc(/C=C2\CCC/C(=C\c3cccc(Br)c3)C2=O)cc1OC,4.2 µM,12.8 µM,4.9 µM,5.2 µM,5.3 µM,12.4 µM,> 50%,> 50%,> 50%,> 50%,> 50%
COc1cc(/C=C/C(=O)CC(=O)/C=C/c2ccc(O)c(OC)c2)ccc1O [CURCUMIN],14 µM,17.9 µM,10.5 µM,13.1 µM,9.8 µM,24.1 µM,,,,,
